This sample holds only a part of the variants without activity.
B1: tRNA (parent)
chain: GUUCCGUUGGCGUAAUGGUAACGCGUCUCCCUCCUAAGGAGAAGACUGCGGGUUCGAGUCCCGUACGGAACG

Variants of: B1
Assay: yeast fitness relative to wild type (ratio to wild type); higher = fitter; tRNA-Arg(CCU), competitive growth, 37 C, YPD
Method in brief: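 Gene amplicons from the start population and from each of six end populations were read by 100-nucleotide paired-end sequencing. Those end populations came from pooled Saccharomyces cerevisiae strains carrying tRNA-Arg(CCU) gene variants at the native locus, competed in YPD at 37°C for 24 hours. Fitness relative to wild type was worked out from changes in genotype frequencies. Genotypes needed ≥ 100 starting reads, and estimates < 0.5 were set to 0.5.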

Variant	yeast fitness
G12C G48C A70U	0.539
U13A A15G C27U C62A G63A A70C	≤ 0.5
G12C U32G A40U A57U A65U	0.568
G12U G23A A36G G39A	≤ 0.5
G12C C27U G50A	≤ 0.5
G12C C33U U47C G48A G58A	≤ 0.5
U13A A14U C27G C46G	0.553
U13A C22A A36U A65G	≤ 0.5
U13A A42U C66U	0.704
U13A C61A A65G	0.544
U13A G41A	0.714
U13A A15C C46U	0.612
U13A A42C	1.05
U13A A42G	0.851
U13A C22A A36U	≤ 0.5
G12C G23C G50A C55A	≤ 0.5
U13A C46G G63C C66A	≤ 0.5
G12C A20C A43U	0.632
G12C A20C A43C	≤ 0.5
G12C C24U G67C	0.536
G12C C31U A57U	0.603

Variant	yeast fitness
U13A G23C C27G C61A C62U	≤ 0.5
G12C A20U C30U C55U C66U	0.551
G12C U47A U54C	0.519
G12C U13A A20C A21G U26G	≤ 0.5
G12C A20U G25A A36G C46A U54A A70U	≤ 0.5
U13A A40G U47G G63C	0.535
U13A G23C C27G U53C C61A G68A	0.584
U13A C49U U54C C62U G68C	≤ 0.5
G12C C31U C62G	0.557
G12C A69C A70U	0.688
G12C U26C A37G	≤ 0.5
G12C U59C A69C	0.665
G12C A37C A40U C46U	0.59
G12C G39A A57U	≤ 0.5
U13A A42C C66U	0.76
G12C A65C	0.783
G12C A65G	0.783
G12U C33U C34G	≤ 0.5
U13A A15G C27U A57G	≤ 0.5
U13A C30U G39C C55G	0.545
U13A C22G C24A C46G C55U	0.551

Variant	yeast fitness
U13A C27A C61U C66U	≤ 0.5
U13A G18C A36G G41C C55U	0.55
G12C A14G C22U U54C C61U	≤ 0.5
U13A A37U U53G	0.536
G12C A45C	0.75
G12C C24U G48C G68A A69C	≤ 0.5
G12U U54C	0.59
G12C C30U A43G	0.515
U13A A20G A21U A40U	≤ 0.5
G12C U28A	1.04
G12C C22G G23A C55A	≤ 0.5
U13A C22G C31G C61A	0.512
U13A C31U A40U	1.04
G12C C24U C46U C49G	≤ 0.5
U13A C49A	0.654
U13A C49U	1.02
G12C U32C A65G	0.569
G12C G41A C60G A65G	0.519
U13A G18A	0.705
U13A C31G	1.05
G12U C30G	≤ 0.5

Variant	yeast fitness
U13A A20U A37C	0.557
U13A C22G U59G A65U	≤ 0.5
G12C C31G G51A C55G A57G G68C	≤ 0.5
G12U C60G	≤ 0.5
G12C C31U G50A	0.677
G12C C30U C34U A42G A57C	≤ 0.5
G12C C29G C46G G51A G52A	≤ 0.5
G12C A36C G50A	≤ 0.5
G12C G56C	0.694
G12C G56A	0.838
U13A A40C U53A	0.53
G12C G17A C46G C66A	≤ 0.5
G12C G25U G44C	≤ 0.5
G12C U32G C49G C55A	≤ 0.5
G12C A40G	0.683
G12C A40C	0.722
G12C A14G G25A G41C C61U G67A	0.573
U13A C24A C30A	0.605
G12C C24U A40U	≤ 0.5
G12C A15U G25A	0.696

Reference: the RNAGym collection of RNA variant scans (doi:10.1126/science.aae0568)
